Reference: ChEMBL document CHEMBL5724801, “EUbOPEN Chemogenomics Library - Multiplex” (2024)
Several values for one entry are separate records, joined by “and”; a condition that tells them apart may be missing. Identical values can stand only once. Non-standard residues stand in square brackets, D forms with d. Residues, ends and D or L forms follow the SMILES beside them.

Test system: Fibroblast
Experiment: Multiplex assay against human fibroblast
Assay type: toxicity, cell-based
Method in brief: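 Live cells carried four stains from seeding: Hoechst33342, BioTracker Green Microtubule Cytoskeleton Dye, MitoTracker Red and Annexin V Alexa Fluor 680. They were imaged on a CQ1 microscope at 37°C and 5% CO2 after compound addition. Using CellPathfinder machine-learning gating, cells were split into Hoechst high-intensity objects or normal cells, normal cells into healthy, pyknosed or fragmented nuclei, and pyknosed cells into mitotic or apoptotic; tubulin, mitochondrial-mass and membrane-permeability phenotypes are per cents of healthy-nucleus cells.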

[1] = 12 h, 1 µM, compound concentration 1 uM
[2] = 12 h, 10 µM, compound concentration 10 uM
[3] = 24 h, 1 µM, compound concentration 1 uM
[4] = 24 h, 10 µM, compound concentration 10 uM
[5] = 48 h, 1 µM, compound concentration 1 uM
[6] = 48 h, 10 µM, compound concentration 10 uM

## CCC(=O)OCC(=O)[C@@]1(OC(=O)CC)[C@@H](C)C[C@H]2[C@@H]3CCC4=CC(=O)C=C[C@]4(C)[C@@]3(Cl)[C@@H](O)C[C@@]21C [BECLOMETHASONE DIPROPIONATE]
[1]
  Population Apoptotic (%): 38% and 42%
  Population Fragmented Nuclei (%): 13% and 30%
  Population Healthy Nuclei (%): 73% and 40%
  Population Hoechst High Intensity Objects (%): 3%
  Population Membrane Permeable-Phenotype (%): 1% and 5%
  Population Mitochondria Different-Phenotype (%): 2% and 10%
  Population Mitotic Cells (%): 61% and 57%
  Population Normal (%): 96%
  Population Pyknosed Nuclei (%): 13% and 30%
  Population Tubulin-Different-Phenotype (%): 47% and 63%
  Total Cell Count: 135 and 155
[2]
  Population Apoptotic (%): 40%
  Population Healthy Nuclei (%): 69% and 42%
  Population Hoechst High Intensity Objects (%): 8% and 5%
  Population Mitochondria Different-Phenotype (%): 17% and 20%
  Population Mitotic Cells (%): 60% and 59%
  Population Normal (%): 91% and 94%
  Population Pyknosed Nuclei (%): 20% and 24%
  Population Tubulin-Different-Phenotype (%): 87% and 94%
  Total Cell Count: 157 and 96
[3]
  Population Apoptotic (%): 50% and 47%
  Population Fragmented Nuclei (%): 16% and 30%
  Population Healthy Nuclei (%): 65% and 45%
  Population Hoechst High Intensity Objects (%): 1% and 6%
  Population Membrane Permeable-Phenotype (%): 3% and 7%
  Population Mitochondria Different-Phenotype (%): 2% and 7%
  Population Mitotic Cells (%): 50% and 52%
  Population Normal (%): 98% and 93%
  Population Pyknosed Nuclei (%): 18% and 24%
  Population Tubulin-Different-Phenotype (%): 34% and 60%
  Total Cell Count: 134 and 150
[4]
  Population Apoptotic (%): 40% and 19%
  Population Fragmented Nuclei (%): 13% and 38%
  Population Healthy Nuclei (%): 66% and 40%
  Population Hoechst High Intensity Objects (%): 6%
  Population Mitochondria Different-Phenotype (%): 30% and 12%
  Population Mitotic Cells (%): 59% and 80%
  Population Normal (%): 93%
  Population Pyknosed Nuclei (%): 19% and 21%
  Population Tubulin-Different-Phenotype (%): 86% and 79%
  Total Cell Count: 148 and 104
[5]
  Population Apoptotic (%): 28% and 52%
  Population Fragmented Nuclei (%): 13% and 31%
  Population Healthy Nuclei (%): 56% and 41%
  Population Hoechst High Intensity Objects (%): 3% and 7%
  Population Membrane Permeable-Phenotype (%): 1% and 5%
  Population Mitochondria Different-Phenotype (%): 15% and 9%
  Population Mitotic Cells (%): 71% and 47%
  Population Normal (%): 96% and 92%
  Population Pyknosed Nuclei (%): 30% and 27%
  Population Tubulin-Different-Phenotype (%): 61% and 54%
  Total Cell Count: 132 and 143
[6]
  Population Apoptotic (%): 67% and 37%
  Population Fragmented Nuclei (%): 21% and 33%
  Population Healthy Nuclei (%): 54% and 33%
  Population Hoechst High Intensity Objects (%): 6% and 3%
  Population Membrane Permeable-Phenotype (%): 0% and 18%
  Population Mitotic Cells (%): 32% and 62%
  Population Normal (%): 93% and 96%
  Population Pyknosed Nuclei (%): 24% and 33%
  Population Tubulin-Different-Phenotype (%): 76% and 84%
  Total Cell Count: 162 and 99

## CC(C)C[C@@H]1NC(=O)[C@@H](C(C)C)NC(=O)[C@@H]2CCCN2C(=O)[C@@H](CC(=O)O)NC(=O)[C@@H](Cc2c[nH]c3ccccc23)NC1=O [BQ-123] (cyclo(L[dW][dD]P[dV]))
[1]
  Population Apoptotic (%): 57% and 21%
  Population Fragmented Nuclei (%): 18% and 22%
  Population Healthy Nuclei (%): 68% and 58%
  Population Hoechst High Intensity Objects (%): 0% and 3%
  Population Membrane Permeable-Phenotype (%): 1% and 5%
  Population Mitochondria Different-Phenotype (%): 11% and 2%
  Population Mitotic Cells (%): 42% and 78%
  Population Normal (%): 100% and 96%
  Population Pyknosed Nuclei (%): 13% and 18%
  Population Tubulin-Different-Phenotype (%): 31%
  Total Cell Count: 105 and 157
[2]
  Population Apoptotic (%): 48% and 33%
  Population Fragmented Nuclei (%): 15% and 30%
  Population Healthy Nuclei (%): 65% and 48%
  Population Hoechst High Intensity Objects (%): 2%
  Population Membrane Permeable-Phenotype (%): 0% and 4%
  Population Mitochondria Different-Phenotype (%): 9% and 3%
  Population Mitotic Cells (%): 52% and 66%
  Population Normal (%): 97%
  Population Pyknosed Nuclei (%): 18% and 20%
  Population Tubulin-Different-Phenotype (%): 33% and 46%
  Total Cell Count: 136 and 134
[3]
  Population Apoptotic (%): 53% and 24%
  Population Fragmented Nuclei (%): 19% and 23%
  Population Healthy Nuclei (%): 66% and 57%
  Population Hoechst High Intensity Objects (%): 1% and 6%
  Population Membrane Permeable-Phenotype (%): 0% and 3%
  Population Mitochondria Different-Phenotype (%): 5% and 3%
  Population Mitotic Cells (%): 46% and 75%
  Population Normal (%): 98% and 93%
  Population Pyknosed Nuclei (%): 14% and 18%
  Population Tubulin-Different-Phenotype (%): 24% and 25%
  Total Cell Count: 107 and 166
[4]
  Population Apoptotic (%): 50% and 29%
  Population Fragmented Nuclei (%): 19% and 27%
  Population Healthy Nuclei (%): 64% and 50%
  Population Hoechst High Intensity Objects (%): 8% and 0%
  Population Membrane Permeable-Phenotype (%): 1% and 11%
  Population Mitochondria Different-Phenotype (%): 5% and 3%
  Population Mitotic Cells (%): 50% and 70%
  Population Normal (%): 91% and 99%
  Population Pyknosed Nuclei (%): 15% and 22%
  Population Tubulin-Different-Phenotype (%): 32% and 50%
  Total Cell Count: 123
[5]
  Population Apoptotic (%): 50% and 52%
  Population Fragmented Nuclei (%): 18% and 28%
  Population Healthy Nuclei (%): 70% and 56%
  Population Hoechst High Intensity Objects (%): 3% and 4%
  Population Membrane Permeable-Phenotype (%): 0% and 2%
  Population Mitochondria Different-Phenotype (%): 12% and 4%
  Population Mitotic Cells (%): 50% and 48%
  Population Normal (%): 96% and 95%
  Population Pyknosed Nuclei (%): 11% and 15%
  Population Tubulin-Different-Phenotype (%): 25% and 39%
  Total Cell Count: 109 and 172
[6]
  Population Apoptotic (%): 70% and 46%
  Population Fragmented Nuclei (%): 26% and 45%
  Population Healthy Nuclei (%): 59% and 42%
  Population Hoechst High Intensity Objects (%): 5% and 6%
  Population Membrane Permeable-Phenotype (%): 1% and 9%
  Population Mitochondria Different-Phenotype (%): 5% and 3%
  Population Mitotic Cells (%): 29% and 53%
  Population Normal (%): 94% and 93%
  Population Pyknosed Nuclei (%): 13% and 12%
  Population Tubulin-Different-Phenotype (%): 38% and 51%
  Total Cell Count: 129 and 130
